Experimental data reported in ChEMBL document CHEMBL1142298, “Synthesis and dopamine receptor affinities of N-alkyl-11-hydroxy-2-methoxynoraporphines: N-alkyl substituents determine D1 versus D2 receptor selectivity” (J Med Chem, 2008).

Legend:
[1] = molecular target: D(1A) dopamine receptor (Rattus norvegicus, UniProt P18901); assay: Displacement of [3H]SCH-23390 from dopamine D1 receptor in rat striatum
Summary of the method: (§1)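 Competitive radioligand binding on membrane homogenates prepared from rat striatum tissue, following a previously published procedure.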

[2] = molecular target: D(2) dopamine receptor (Rattus norvegicus, UniProt P61169); assay: Displacement of [3H]neomonapride from dopamine D2 receptor in rat striatum; summary of the method: as §1
D(2) dopamine receptor, sequence (P61169 whole entry): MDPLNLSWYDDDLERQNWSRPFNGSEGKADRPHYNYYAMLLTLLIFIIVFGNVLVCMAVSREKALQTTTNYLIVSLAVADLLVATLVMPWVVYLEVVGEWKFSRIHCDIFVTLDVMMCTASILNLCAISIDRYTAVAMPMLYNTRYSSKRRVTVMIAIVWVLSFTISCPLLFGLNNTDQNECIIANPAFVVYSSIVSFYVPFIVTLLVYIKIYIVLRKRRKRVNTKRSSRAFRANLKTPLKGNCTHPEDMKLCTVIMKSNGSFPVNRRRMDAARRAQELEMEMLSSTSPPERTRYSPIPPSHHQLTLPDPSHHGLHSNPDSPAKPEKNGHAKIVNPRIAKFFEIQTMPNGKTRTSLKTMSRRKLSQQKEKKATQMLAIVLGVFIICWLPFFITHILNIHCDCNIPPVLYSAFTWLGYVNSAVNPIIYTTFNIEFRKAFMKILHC

[3] = species: Rattus norvegicus; assay: Selectivity ratio of rat dopamine D2 receptor to rat dopamine D1 receptor

D(1A) dopamine receptor, sequence (P18901 whole entry): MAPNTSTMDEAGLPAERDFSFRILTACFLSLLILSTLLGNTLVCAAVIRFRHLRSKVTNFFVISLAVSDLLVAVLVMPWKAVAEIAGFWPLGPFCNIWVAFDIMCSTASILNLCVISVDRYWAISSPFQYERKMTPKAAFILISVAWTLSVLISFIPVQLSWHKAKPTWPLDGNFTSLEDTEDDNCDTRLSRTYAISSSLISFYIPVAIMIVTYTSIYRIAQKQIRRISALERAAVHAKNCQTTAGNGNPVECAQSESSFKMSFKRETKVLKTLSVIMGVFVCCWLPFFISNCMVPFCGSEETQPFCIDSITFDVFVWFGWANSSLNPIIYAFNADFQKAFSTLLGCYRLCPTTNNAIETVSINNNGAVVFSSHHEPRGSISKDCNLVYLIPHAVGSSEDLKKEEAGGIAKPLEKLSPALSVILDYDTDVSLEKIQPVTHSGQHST

Q: Which results are given for `CN1CCc2cccc3c2[C@H]1Cc1cccc(O)c1-3`?
A: Ki [1]: 26.5 nM; Ki [2]: 108 nM; Ratio Ki [3]: 0.24

Q: Which Ki [1] does the source give for `COc1cc2c3c(c1)-c1c(ccc(O)c1O)C[C@H]3N(C)CC2` here?
A: > 10000 nM

Q: What about the Ki [2] of the same compound?
A: 3.5 nM

Q: And the Ratio Ki [3]?
A: > 2860

Q: With `COc1cc2c3c(c1)-c1c(O)cccc1C[C@H]3N(C)CC2` as the compound, how does the Ki [1] read?
A: 46 nM

Q: And the Ki [2]?
A: 235 nM

Q: What about the Ratio Ki [3] of the same compound?
A: 0.19

Q: Which Ki [1] does the source give for `CCN1CCc2cc(OC)cc3c2[C@H]1Cc1cccc(O)c1-3` here?
A: 130 nM

Q: And the Ki [2]?
A: 28 nM

Q: And the Ratio Ki [3]?
A: 4.6

Q: With `CCCCN1CCc2cc(OC)cc3c2[C@H]1Cc1cccc(O)c1-3` as the compound, how does the Ki [1] read?
A: > 10000 nM

Q: And the Ki [2]?
A: > 10000 nM

Q: What does the source list for `CCCN1CCc2cc(OC)cc3c2[C@H]1Cc1ccc(O)c(O)c1-3`?
A: Ki [1]: 6450 nM; Ki [2]: 1.3 nM; Ratio Ki [3]: 4860
